Measurements from ChEMBL document CHEMBL1250465, “A new metabotropic glutamate receptor agonist with in vivo anti-allodynic activity” (Bioorg Med Chem, 2010).
pEC50, pIC50: −log10 of the molar value. Activity calls are given as the source filed them.

Columns and labels:
[1] = tested on: Rattus norvegicus; assay: Antiallodynic activity against von Frey hair mechanically stimulated neuropathic pain in Sprague-Dawley rat assessed as increase of response threshold at 500 nmol dosed intrathecally after 24 hrs; format: functional, organism-based
Summary of the method: (§1)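 Male Sprague-Dawley rats with chronic constriction injury of the left sciatic nerve, dosed 16 days after surgery. Intrathecal dosing under isoflurane, with vehicle as control. Blinded von Frey testing of both hind paws before dosing and at 1, 3 and 24 h. 50% withdrawal threshold in g from a Gaussian integral psychometric fit by maximum likelihood; n = 6.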

[2] = tested on: Rattus norvegicus; assay: Antiallodynic activity against von Frey hair mechanically stimulated neuropathic pain in Sprague-Dawley rat assessed as increase of response threshold at 50 nmol dosed intrathecally after 24 hrs relative to control; format: functional; settings: in the assay text read “after 3 hrs” for “after 24 hrs”; summary of the method: as §1
[3] = tested on: Rattus norvegicus; assay: Antiallodynic activity against von Frey hair mechanically stimulated neuropathic pain in Sprague-Dawley rat assessed as increase of response threshold at 250 nmol dosed intrathecally after 24 hrs relative to control; format: functional; settings: in the assay text read “after 3 hrs” for “after 24 hrs”; summary of the method: as §1
[4] = tested on: Rattus norvegicus; assay: Antiallodynic activity against von Frey hair mechanically stimulated neuropathic pain in intrathecally dosed Sprague-Dawley rat assessed as increase of response threshold after 3 hrs; format: functional, organism-based; summary of the method: as §1
[5] = Displacement of [3H]AMPA from AMPA receptor in Sprague-Dawley rat brain synaptic membranes after 30 mins; format: cell membranes, Membrane
Summary of the method: (§2)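 Adult male Sprague-Dawley rat cortex synaptic membranes, washed four times in ice-cold pH 7.4 buffer at about 0.4–0.5 mg protein/mL. AMPA: 5 nM [3H]AMPA in 30 mM Tris-HCl/2.5 mM CaCl2 with 100 mM KSCN. Kainate: 5 nM [3H]KAIN in 50 mM Tris-HCl. NMDA: 2 nM [3H]CGP39653 in 50 mM Tris-HCl/2.5 mM CaCl2. Nonspecific binding set with 1 mM (S)-Glu.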

[6] = Displacement of [3H]KAIN from kainate receptor in Sprague-Dawley rat brain synaptic membranes after 60 mins; format: cell membranes, Membrane; summary of the method: as §2
[7] = target: Glutamate NMDA receptor; assay: Displacement of [3H]CGP39653 from NMDA receptor in Sprague-Dawley rat brain synaptic membranes after 60 mins; format: cell membranes, Membrane; summary of the method: as §2
[8] = target: Metabotropic glutamate receptor 1 (Homo sapiens, UniProt Q13255); assay: Agonist activity at mGlu1 receptor expressed in CHO cells assessed as myo-[2-3H]Inositol turnover by scintillation counting; format: functional, cell-based
Summary of the method: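 CHO cells stably expressing receptor, washed with DPBS, preincubated 30 min at 37 °C in HBSS with 20 mM HEPES, 1 mM CaCl2, 1 mM MgCl2, 0.85 mg/mL LiCl, pH 7.4; compound added for 30 min at 37 °C. Stopped with ice-cold 10 mM formic acid, 30 min at 4 °C. [3H]IP measured with yttrium silicate SPA beads; counts per minute read.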

[9] = target: T1, Metabotropic glutamate receptor 2 (Homo sapiens, UniProt Q14416); assay: Agonist activity at mGlu2 receptor expressed in CHO cells assessed as inhibition of forskolin-induced increase of cAMP level; format: functional, cell-based
Summary of the method: (§3)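 CHO cells grown in DMEM GlutaMAX-I, 10% dialyzed FBS, 2.5 g/L L-proline, seeded 26,000/well 24 h before. After a 20 min, 37 °C preincubation in DPBS with 1 mM CaCl2, 1 mM MgCl2, 1 mM IBMX, compound plus 25 µM forskolin was given for 10 min at 37 °C. Stopped with ice-cold sodium acetate pH 6.2, 0.1% Triton X-100, 0.1 mM IBMX; cAMP by radioimmunoassay.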

[10] = target: Metabotropic glutamate receptor 4 (Homo sapiens, UniProt Q14833); assay: Agonist activity at mGlu4 receptor expressed in CHO cells assessed as inhibition of forskolin-induced increase of cAMP level; format: functional, cell-based; summary of the method: as §3
[11] = tested on: Rattus norvegicus; assay: Antiallodynic activity against von Frey hair mechanically stimulated neuropathic pain in Sprague-Dawley rat assessed as increase of response threshold at 500 nmol dosed intrathecally after 1 hr; format: functional, organism-based; summary of the method: as §1
[12] = tested on: Rattus norvegicus; assay: Antiallodynic activity against von Frey hair mechanically stimulated neuropathic pain in Sprague-Dawley rat assessed as increase of response threshold at 500 nmol dosed intrathecally after 3 hrs relative to control; format: functional; summary of the method: as §1
[13] = target: T1, Metabotropic glutamate receptor 2; assay: Antagonist activity at mGlu2 receptor expressed in CHO cells assessed as increase of cAMP level; format: functional, cell-based

Metabotropic glutamate receptor 1, sequence (Q13255 whole entry): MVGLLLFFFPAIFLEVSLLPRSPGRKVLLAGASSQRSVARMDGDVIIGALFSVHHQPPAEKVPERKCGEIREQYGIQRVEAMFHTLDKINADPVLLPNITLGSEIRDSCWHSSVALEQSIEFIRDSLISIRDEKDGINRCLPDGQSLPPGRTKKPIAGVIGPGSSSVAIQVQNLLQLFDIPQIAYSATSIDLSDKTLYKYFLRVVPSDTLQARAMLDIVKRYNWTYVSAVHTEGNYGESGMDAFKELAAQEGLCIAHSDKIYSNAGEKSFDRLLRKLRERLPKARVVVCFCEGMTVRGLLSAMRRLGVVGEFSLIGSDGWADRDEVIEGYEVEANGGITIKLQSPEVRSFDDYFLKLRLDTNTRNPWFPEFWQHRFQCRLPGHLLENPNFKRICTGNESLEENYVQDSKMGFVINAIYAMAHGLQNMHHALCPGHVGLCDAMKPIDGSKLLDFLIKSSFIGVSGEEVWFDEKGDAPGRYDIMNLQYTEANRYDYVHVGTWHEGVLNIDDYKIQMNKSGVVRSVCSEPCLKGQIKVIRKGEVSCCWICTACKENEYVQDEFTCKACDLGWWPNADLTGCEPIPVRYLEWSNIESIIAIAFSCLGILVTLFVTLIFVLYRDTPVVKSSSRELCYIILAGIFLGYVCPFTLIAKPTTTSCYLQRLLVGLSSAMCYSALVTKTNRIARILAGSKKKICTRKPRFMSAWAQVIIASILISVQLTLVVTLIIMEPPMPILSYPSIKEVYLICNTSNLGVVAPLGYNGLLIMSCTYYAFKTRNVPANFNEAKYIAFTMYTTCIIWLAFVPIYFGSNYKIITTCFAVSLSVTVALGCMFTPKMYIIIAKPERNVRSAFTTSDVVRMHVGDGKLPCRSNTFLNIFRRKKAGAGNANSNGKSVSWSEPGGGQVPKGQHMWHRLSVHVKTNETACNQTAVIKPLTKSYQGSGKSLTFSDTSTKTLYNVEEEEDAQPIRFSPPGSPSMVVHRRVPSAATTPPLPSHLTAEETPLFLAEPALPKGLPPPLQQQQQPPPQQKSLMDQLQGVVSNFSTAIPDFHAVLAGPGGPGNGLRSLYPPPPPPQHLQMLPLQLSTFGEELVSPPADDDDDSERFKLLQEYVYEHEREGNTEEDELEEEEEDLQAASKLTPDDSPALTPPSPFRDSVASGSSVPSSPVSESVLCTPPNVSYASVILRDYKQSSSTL
Metabotropic glutamate receptor 4, sequence (Q14833 whole entry): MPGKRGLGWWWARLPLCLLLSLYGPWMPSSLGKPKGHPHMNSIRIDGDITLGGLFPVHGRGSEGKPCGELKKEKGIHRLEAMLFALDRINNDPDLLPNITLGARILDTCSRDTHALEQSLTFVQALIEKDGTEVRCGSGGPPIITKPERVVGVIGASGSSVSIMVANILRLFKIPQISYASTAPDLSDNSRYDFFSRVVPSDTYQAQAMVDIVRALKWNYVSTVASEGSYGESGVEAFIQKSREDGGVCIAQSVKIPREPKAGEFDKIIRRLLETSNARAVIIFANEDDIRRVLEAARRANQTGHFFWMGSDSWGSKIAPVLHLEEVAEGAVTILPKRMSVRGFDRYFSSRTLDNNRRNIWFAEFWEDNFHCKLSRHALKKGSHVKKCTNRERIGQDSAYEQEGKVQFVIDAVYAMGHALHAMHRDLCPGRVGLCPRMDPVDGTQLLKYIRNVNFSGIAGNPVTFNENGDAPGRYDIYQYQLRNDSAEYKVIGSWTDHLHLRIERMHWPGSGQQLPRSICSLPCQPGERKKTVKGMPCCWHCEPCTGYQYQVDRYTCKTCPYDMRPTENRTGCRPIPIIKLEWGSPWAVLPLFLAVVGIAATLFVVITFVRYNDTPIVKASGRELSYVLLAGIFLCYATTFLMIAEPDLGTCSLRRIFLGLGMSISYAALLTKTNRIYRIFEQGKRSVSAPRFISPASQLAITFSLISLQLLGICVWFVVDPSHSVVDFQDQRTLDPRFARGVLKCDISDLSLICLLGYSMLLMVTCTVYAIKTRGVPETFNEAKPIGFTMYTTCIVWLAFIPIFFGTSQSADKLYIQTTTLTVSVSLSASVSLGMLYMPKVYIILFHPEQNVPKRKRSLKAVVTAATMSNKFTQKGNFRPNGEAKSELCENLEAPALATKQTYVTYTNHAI
T1 sequence (Q14416 whole entry): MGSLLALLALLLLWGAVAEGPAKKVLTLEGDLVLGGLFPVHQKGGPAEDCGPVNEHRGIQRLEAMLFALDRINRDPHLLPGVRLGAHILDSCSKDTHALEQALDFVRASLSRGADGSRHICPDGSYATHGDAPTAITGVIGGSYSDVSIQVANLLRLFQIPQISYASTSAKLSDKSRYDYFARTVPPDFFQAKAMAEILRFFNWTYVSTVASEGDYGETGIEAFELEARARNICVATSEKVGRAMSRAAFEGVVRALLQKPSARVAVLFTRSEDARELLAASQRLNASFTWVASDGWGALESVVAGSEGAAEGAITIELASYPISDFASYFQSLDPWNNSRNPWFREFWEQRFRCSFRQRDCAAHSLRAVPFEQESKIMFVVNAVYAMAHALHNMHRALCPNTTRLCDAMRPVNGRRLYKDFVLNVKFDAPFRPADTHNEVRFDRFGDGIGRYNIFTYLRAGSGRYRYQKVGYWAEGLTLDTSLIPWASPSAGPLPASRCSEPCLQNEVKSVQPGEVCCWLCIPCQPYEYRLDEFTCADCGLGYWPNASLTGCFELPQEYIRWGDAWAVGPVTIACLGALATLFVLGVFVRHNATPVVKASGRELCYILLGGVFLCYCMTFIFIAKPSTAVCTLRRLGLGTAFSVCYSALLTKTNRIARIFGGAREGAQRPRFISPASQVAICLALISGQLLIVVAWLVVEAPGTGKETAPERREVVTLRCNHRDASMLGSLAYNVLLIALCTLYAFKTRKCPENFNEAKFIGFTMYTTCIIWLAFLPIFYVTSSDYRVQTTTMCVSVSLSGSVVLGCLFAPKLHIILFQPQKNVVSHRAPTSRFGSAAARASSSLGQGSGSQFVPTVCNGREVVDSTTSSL

Compound | Activity [1] | Activity [2] | Activity [3] | Activity [4] | pIC50 [5] | pIC50 [6] | pIC50 [7] | pEC50 [8] | pEC50 [9] | pEC50 [10] | Activity [11] | Activity [12] | pIC50 [13]
N[C@H](C(=O)O)[C@@H]1[C@@H](C(=O)O)[C@@H]1C1CC1 (racemic) | inactive | 5 g | 7.5 g | Dose-dependent effect | < 4.00 | < 4.00 | < 4.00 | < 4.00 | 7.30 | < 4.00 | Active | 10 g | 
N[C@H](C(=O)O)[C@@H]1[C@@H](C(=O)O)[C@@H]1C1CCCCC1 (racemic) |  |  |  |  | < 4.00 | < 4.00 | < 4.00 | < 4.00 |  | < 4.00 |  |  | 4.21
C[C@H]1[C@H](C(=O)O)[C@H]1[C@H](N)C(=O)O (racemic) |  |  |  |  |  |  |  | < 4.00 | 8.00 | < 4.00 |  |  | 
